Test results reported in ChEMBL document CHEMBL4706489, “Hydrogen sulfide releasing oridonin derivatives induce apoptosis through extrinsic and intrinsic pathways” (Eur J Med Chem, 2020).
Active and inactive are the calls of the source. The rule behind the calls is not given here.

What was measured:
[1] = test system: K562; test: Induction of apoptosis in human K562 cells assessed as increase in DR4 protein expression at 1 uM after 24 hrs by chemiluminescence based apoptosis array method; type: functional, cell-based
Summary of the method: (§1)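 K562 cells were treated with 1 test agent for 24 h. Diluted total-cell lysates were applied to a human apoptosis antibody array covering 35 apoptosis-related proteins for 24 h. Unbound protein was washed off, and arrays were probed with a biotinylated detection antibody for 1 h. Relative expression was read from chemiluminescent signal by digital imaging.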

[2] = test system: B16; test: Antiproliferative activity against mouse B16 cells assessed as reduction in cell viability after 72 hrs by MTT assay; conditions: B16, 72 h
[3] = test system: HepG2; test: Induction of cell cycle arrest in human HepG2 cells assessed as accumulation at G1 phase at 0.5 uM after 48 hrs by propidium iodide staining based flow cytometric analysis (reference value: 49.46 to 50.3%); type: functional
Summary of the method: (§2)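 HepG2 cells were treated with 0, 0.50, 1.0 or 2.0 test agent for 48 h. Cells were washed in cold PBS and fixed in 70% ethanol at −20 °C overnight. DNA-content distribution was measured by flow cytometry. Mean ± SD, three independent experiments.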

[4] = test system: K562; test: Induction of apoptosis in human K562 cells assessed as early apoptotic cells at 1 uM after 48 hrs by annexin V FITC and propidium iodide staining based flow cytometric analysis (reference value: 2.13%); type: functional
[5] = test system: K562; test: Induction of apoptosis in human K562 cells assessed as necrotic cells at 1 uM after 48 hrs by annexin V FITC and propidium iodide staining based flow cytometric analysis (reference value: 0.69%); type: functional
[6] = test system: K562; test: Induction of cell cycle arrest in human K562 cells assessed as accumulation at G1 phase at 1 uM after 48 hrs by propidium iodide staining based flow cytometric analysis (reference value: 43.24 to 43.37%); type: functional
[7] = Selectivity ratio of IC50 for cytotoxicity against human PBMC cells to IC50 for antiproliferative activity against human K562 cells; type: toxicity, cell-based; conditions: read-out: Ratio IC50
[8] = test system: K562; test: Induction of cell cycle arrest in human K562 cells assessed as accumulation at G2 phase at 1 uM after 48 hrs by propidium iodide staining based flow cytometric analysis (reference value: 10.96 to 12.03%); type: functional
[9] = Selectivity ratio of IC50 for cytotoxicity against human PBMC cells to IC50 for antiproliferative activity against human HepG2 cells; type: toxicity, cell-based; conditions: read-out: Ratio IC50
[10] = test system: HepG2; test: Induction of apoptosis in human HepG2 cells assessed as necrotic cells at 2 uM after 48 hrs by annexin V FITC and propidium iodide staining based flow cytometric analysis (reference value: 0.89%); type: functional
[11] = test system: K562; test: Induction of apoptosis in human K562 cells assessed as viable cells at 0.5 uM after 48 hrs by annexin V FITC and propidium iodide staining based flow cytometric analysis (reference value: 96.76%); type: functional; conditions: read-out: Activity
[12] = test system: K562; test: Induction of apoptosis in human K562 cells assessed as decrease in livin protein expression at 1 uM after 24 hrs by chemiluminescence based apoptosis array method; type: functional, cell-based; summary of the method: as §1
[13] = test system: HepG2; test: Induction of cell cycle arrest in human HepG2 cells assessed as accumulation at G2 phase at 1 uM after 48 hrs by propidium iodide staining based flow cytometric analysis (reference value: 16.48 to 16.97%); type: functional; summary of the method: as §2
[14] = test system: K562; test: Induction of cell cycle arrest in human K562 cells assessed as accumulation at S phase at 0.5 uM after 48 hrs by propidium iodide staining based flow cytometric analysis (reference value: 44.73 to 45.96%); type: functional
[15] = test system: HepG2; test: Induction of apoptosis in human HepG2 cells assessed as necrotic cells at 0.5 uM after 48 hrs by annexin V FITC and propidium iodide staining based flow cytometric analysis (reference value: 0.89%); type: functional
[16] = test system: K562; test: Induction of apoptosis in human K562 cells assessed as decrease in C-IAP1 protein expression at 1 uM after 24 hrs by chemiluminescence based apoptosis array method; type: functional, cell-based; summary of the method: as §1
[17] = test system: K562; test: Induction of apoptosis in human K562 cells after 48 hrs by annexin V FITC and propidium iodide staining based flow cytometric analysis; conditions: dose 0.5-2 µM
[18] = test system: K562; test: Induction of apoptosis in human K562 cells assessed as early apoptotic cells at 2 uM after 48 hrs by annexin V FITC and propidium iodide staining based flow cytometric analysis (reference value: 2.13%); type: functional
[19] = test system: K562; test: Induction of apoptosis in human K562 cells assessed as decrease in survivin protein expression at 1 uM after 24 hrs by chemiluminescence based apoptosis array method; type: functional, cell-based; summary of the method: as §1
[20] = test system: K562; test: Induction of cell cycle arrest in human K562 cells assessed as accumulation at G2 phase at 0.5 uM after 48 hrs by propidium iodide staining based flow cytometric analysis (reference value: 10.96 to 12.03%); type: functional
[21] = test system: K562; test: Induction of apoptosis in human K562 cells assessed as increase in cleaved caspase-3 at 1 uM after 24 hrs by chemiluminescence based apoptosis array method; type: functional, cell-based; summary of the method: as §1
[22] = test system: K562; test: Induction of cell cycle arrest in human K562 cells assessed as accumulation at G2 phase at 2 uM after 48 hrs by propidium iodide staining based flow cytometric analysis (reference value: 10.96 to 12.03%); type: functional
[23] = test system: K562; test: Induction of apoptosis in human K562 cells assessed as necrotic cells at 2 uM after 48 hrs by annexin V FITC and propidium iodide staining based flow cytometric analysis (reference value: 0.69%); type: functional
[24] = test system: MCF7; test: Antiproliferative activity against human MCF7 cells assessed as reduction in cell viability after 72 hrs by MTT assay; conditions: MCF7, 72 h
[25] = test system: HepG2; test: Induction of cell cycle arrest in human HepG2 cells assessed as accumulation at G1 phase at 2 uM after 48 hrs by propidium iodide staining based flow cytometric analysis (reference value: 49.46 to 50.3%); type: functional; summary of the method: as §2
[26] = test system: L02; test: Cytotoxicity against human L02 cells assessed as cell viability after 72 hrs by MTT assay; conditions: L02, 72 h
[27] = test system: HepG2; test: Induction of cell cycle arrest in human HepG2 cells assessed as accumulation at S phase at 1 uM after 48 hrs by propidium iodide staining based flow cytometric analysis (reference value: 33.22 to 33.58%); type: functional
[28] = test system: HepG2; test: Induction of apoptosis in human HepG2 cells assessed as early apoptotic cells at 2 uM after 48 hrs by annexin V FITC and propidium iodide staining based flow cytometric analysis (reference value: 2.89%); type: functional
[29] = test system: HepG2; test: Induction of cell cycle arrest in human HepG2 cells assessed as accumulation at S phase at 2 uM after 48 hrs by propidium iodide staining based flow cytometric analysis (reference value: 33.22 to 33.58%); type: functional
[30] = test system: K562; test: Induction of apoptosis in human K562 cells assessed as viable cells at 1 uM after 48 hrs by annexin V FITC and propidium iodide staining based flow cytometric analysis (reference value: 96.76%); type: functional; conditions: read-out: Activity
[31] = test system: HepG2; test: Induction of apoptosis in human HepG2 cells assessed as viable cells at 0.5 uM after 48 hrs by annexin V FITC and propidium iodide staining based flow cytometric analysis (reference value: 93.5%); type: functional; conditions: read-out: Activity
[32] = test system: HepG2 (human); test: Induction of apoptosis in human HepG2 cells after 48 hrs by annexin V FITC and propidium iodide staining based flow cytometric analysis; conditions: dose 0.5-2 µM

With `C=C1C(=O)[C@]23[C@H](OC(=O)CCC(=O)OCCCCCCOc4ccc(-c5cc(=S)ss5)cc4)[C@H]1CC[C@H]2[C@@]12CO[C@@]3(O)[C@@H](O)[C@@H]1C(C)(C)CC[C@@H]2OC(C)=O` the Activity [1] was “Active”, the IC50 [2] was 12.9 µM and the Activity [3] was 55.35%. The Activity [4] was 11.39%, the Activity [5] was 1.16% and the Activity [6] was 34.14%. It also gave a selectivity ratio [7] of 20, an Activity [8] of 10.32% and a selectivity ratio [9] of 20. The Activity [10] was 4.42%, the viability at 0.5 µM [11] was 87% and the Activity [12] was “Active”. The Activity [13] was 11.5%, the Activity [14] was 50.32% and the Activity [15] was 2.7%. The Activity [16] was “Active”, the Activity [17] was “Dose-dependent effect” and the Activity [18] was 23.75%. The Activity [19] was “Active”, the Activity [20] was 11.07% and the Activity [21] was “Active”. For the same compound, the Activity [22] was 7.39%, the Activity [23] was 1.57% and the IC50 [24] was 16.1 µM. It also gave an Activity [25] of 65.1%, an IC50 [26] of 17.6 µM and an Activity [27] of 27.19%. For the same compound, the Activity [28] was 26.44%, the Activity [29] was 28.3% and the viability at 1 µM [30] was 79.1%. For the same compound, the viability at 0.5 µM [31] was 76.7% and the Activity [32] was “Dose-dependent effect”.
